In one data set the target is T1, human topoisomerase I (Homo sapiens, UniProt P11387).
T1 sequence (P11387 1-765): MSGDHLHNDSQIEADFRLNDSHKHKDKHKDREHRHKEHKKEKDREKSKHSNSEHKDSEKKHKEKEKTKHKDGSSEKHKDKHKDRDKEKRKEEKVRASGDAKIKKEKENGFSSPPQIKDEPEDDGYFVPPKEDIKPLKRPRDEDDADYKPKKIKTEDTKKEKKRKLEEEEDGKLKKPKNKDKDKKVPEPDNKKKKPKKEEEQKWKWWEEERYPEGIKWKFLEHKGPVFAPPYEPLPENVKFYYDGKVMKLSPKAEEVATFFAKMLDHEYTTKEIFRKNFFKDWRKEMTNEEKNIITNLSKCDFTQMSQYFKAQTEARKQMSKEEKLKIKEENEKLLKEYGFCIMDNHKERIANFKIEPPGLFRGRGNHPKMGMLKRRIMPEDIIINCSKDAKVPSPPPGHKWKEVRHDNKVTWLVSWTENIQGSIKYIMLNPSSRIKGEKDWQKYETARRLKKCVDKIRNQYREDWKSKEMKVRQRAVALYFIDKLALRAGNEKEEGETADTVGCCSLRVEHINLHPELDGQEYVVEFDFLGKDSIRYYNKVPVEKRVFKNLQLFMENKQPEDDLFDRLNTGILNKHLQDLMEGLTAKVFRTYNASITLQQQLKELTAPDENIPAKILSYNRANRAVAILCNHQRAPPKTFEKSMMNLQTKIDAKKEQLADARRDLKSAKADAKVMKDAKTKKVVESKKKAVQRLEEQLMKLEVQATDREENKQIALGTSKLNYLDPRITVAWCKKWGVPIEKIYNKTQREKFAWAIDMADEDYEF
In words: Topoisomerase I-mediated DNA cleavage assay. The class given is biochemical. The following applies: for TOP1-targeting activity (in words): summary of Table 1.

Data set [1] concerns MDA-MB-435 human tumor xenografts. In words: Human tumor xenograft antitumor bioassay. The format is in vivo, athymic nude mice. The following applies: for Average tumor volume: MDA-MB-435 xenograft in athymic nude mice; for Antitumor activity in vivo (in words): MDA-MB-435 xenograft, at maximally tolerated doses, I.P. A digest of the protocol:
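Female NCR/NU NU mice, about 9 weeks old, were inoculated sc in the right flank with 1.5 × 10^6 MDA-MB-435 cells (RPMI 1640/10% FBS culture) and grouped by matched tumor volume at 19–20 days. Test compound was given qd × 5/week at per-compound doses, some adjusted during the study; vehicle was 0.1% citrate in H2O. Caliper tumor volume ((l*w2)/2) was taken every other day, with daily weights.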
For orientation: A xenograft is tissue or cells of one species grown in another, often human tumour cells in immunodeficient mice.

In another data set the test system is KBV-1 cells. Put plainly: MTT cytotoxicity assay in KBV-1. The format is cell-based. The following applies: for Substrate for MDR1 efflux transporter (conclusion in words): from relative cytotoxicity KBV-1 vs KB3-1. (Tetrazolium dyes change colour on reduction, which living cells bring about.)
Another data set relates to KBH5.0 cells. Put plainly: MTT cytotoxicity assay in KBH5.0. The class given is cell-based. The following applies: from relative cytotoxicity KBH5.0 vs KB3-1.
The subject of another data set is RPMI8402 cells. Put plainly: MTT cytotoxicity assay in RPMI8402. The class given is cell-based, human.

For the compound `CC[C@@]1(O)C(=O)OCc2c1cc1n(c2=O)Cc2cc3ccccc3nc2-1` [CPT, camptothecin, reference compound], at human topoisomerase I (concentration relative to topotecan (=1) producing 10% cleavage of plasmid DNA), the “TOP1-mediated cleavage (REC, relative effective concentration)” value was 0.2.
Turning to `COc1cc2c(=O)n(CCN(C)C)c3c4cc5c(cc4ncc3c2cc1OC)OCO5` [Compound 1, 5H-8,9-dimethoxy-5-(2-N,N-dimethylaminoethyl)-2,3-methylenedioxydibenzo[c,h][1,6]-naphthyridin-6-one], the Average tumor volume was found to be 120 mm^3 in data set [1] (Day 7, I.P.); 123 mm^3 in data set [1] (Day 14, I.P.); 145 mm^3 in data set [1] (Day 21, I.P.); 158 mm^3 in data set [1] (Day 28, I.P.); 175 mm^3 in data set [1] (Day 35, I.P.); 189 mm^3 in data set [1] (Day 42, I.P.). Further, the Average tumor volume in data set [1] (Day 49, I.P.) was 242 mm^3.
`CCN(CCn1c(=O)c2cc(OC)c(OC)cc2c2cnc3cc4c(cc3c21)OCO4)CC(F)(F)F` [Compound 8, 2,3-Methylenedioxy-8,9-dimethoxy-5-[N-ethyl-N-(2,2,2-trifluoroethyl)aminoethyl]dibenzo[c,h][1,6]naphthyridin-6-one]: the Average tumor volume is 127 mm^3 in data set [1] (Day 7, I.P.); 176 mm^3 in data set [1] (Day 14, I.P.); 268 mm^3 in data set [1] (Day 21, I.P.); 310 mm^3 in data set [1] (Day 28, I.P.); 435 mm^3 in data set [1] (Day 35, I.P.); 543 mm^3 in data set [1] (Day 42, I.P.). In data set [1] (Day 49, I.P.), this compound came in with an Average tumor volume of 718 mm^3. Besides, the “Antitumor activity in vivo (in words)” value in data set [1] is given as “less efficacious than the N-ethyl-N-cyanomethyl analog 11 or the N-ethyl-N-propargyl derivative 14”.
With `COc1cc2c(=O)n(CCN(C)CC#N)c3c4cc5c(cc4ncc3c2cc1OC)OCO5` [Compound 10, 2,3-Methylenedioxy-8,9-dimethoxy-5-[N-cyanomethyl-N-methylaminoethyl]dibenzo[c,h][1,6]naphthyridin-6-one], the Average tumor volume in data set [1] (Day 7, I.P.) is listed as 149 mm^3; in data set [1] (Day 14, I.P.), 222 mm^3; in data set [1] (Day 21, I.P.) it was 370 mm^3; in data set [1] (Day 28, I.P.) it was 392 mm^3; in data set [1] (Day 35, I.P.) it was 528 mm^3; in data set [1] (Day 42, I.P.) it was 669 mm^3. This compound also had an Average tumor volume in data set [1] (Day 49, I.P.) of 919 mm^3. The “Antitumor activity in vivo (in words)” value in data set [1] is listed as “less active than the N-methyl-N-propargyl 13 or N-methyl-N-acetamide 16”.
Regarding `CCN(CC#N)CCn1c(=O)c2cc(OC)c(OC)cc2c2cnc3cc4c(cc3c21)OCO4` [Compound 11, 2,3-Methylenedioxy-8,9-dimethoxy-5-[N-cyanomethyl-N-ethylaminoethyl]dibenzo[c,h][1,6]naphthyridin-6-one], the Average tumor volume in data set [1] (Day 7, I.P.) is recorded as 100 mm^3; in data set [1] (Day 14, I.P.), 156 mm^3; in data set [1] (Day 21, I.P.) it was 178 mm^3; in data set [1] (Day 28, I.P.), 202 mm^3; in data set [1] (Day 35, I.P.), 293 mm^3; in data set [1] (Day 42, I.P.), 361 mm^3. Also, the Average tumor volume in data set [1] (Day 49, I.P.) is 435 mm^3. The “Antitumor activity in vivo (in words)” value in data set [1] was “less potent and effective than ARC-111”.
On to `COc1cc2c(=O)n(CCN(CC#N)C(C)C)c3c4cc5c(cc4ncc3c2cc1OC)OCO5` [Compound 12, 2,3-Methylenedioxy-8,9-dimethoxy-5-[N-cyanomethyl-N-isopropyl-aminoethyl]dibenzo[c,h][1,6]naphthyridin-6-one], for which the Average tumor volume worked out at 142 mm^3 in data set [1] (Day 7, I.P.); 175 mm^3 in data set [1] (Day 14, I.P.); 213 mm^3 in data set [1] (Day 21, I.P.); 220 mm^3 in data set [1] (Day 28, I.P.); 250 mm^3 in data set [1] (Day 35, I.P.); 286 mm^3 in data set [1] (Day 42, I.P.). The compound also gave an Average tumor volume in data set [1] (Day 49, I.P.) of 314 mm^3. In addition, the “Antitumor activity in vivo (in words)” value in data set [1] was “less potent and less efficacious than ARC-111”.
As to `C#CCN(C)CCn1c(=O)c2cc(OC)c(OC)cc2c2cnc3cc4c(cc3c21)OCO4` [Compound 13, 2,3-Methylenedioxy-8,9-dimethoxy-5-[N-methyl-N-(prop-2-ynyl)aminoethyl]dibenzo[c,h][1,6]naphthyridin-6-one], the “TOP1-targeting activity (in words)” value on human topoisomerase I is on record as “retained potent TOP1-targeting activity”. Further, the “Substrate for MDR1 efflux transporter (conclusion in words)” value in the data set on KBV-1 cells is “does not appear to be a substrate for either MDR1 or BCRP”. The “Substrate for BCRP efflux transporter (conclusion in words)” value with KBH5.0 cells was “does not appear to be a substrate for either MDR1 or BCRP”. For the same compound, the Average tumor volume was 144 mm^3 in data set [1] (Day 7, I.P.); 167 mm^3 in data set [1] (Day 14, I.P.); 218 mm^3 in data set [1] (Day 21, I.P.); 284 mm^3 in data set [1] (Day 28, I.P.); 317 mm^3 in data set [1] (Day 35, I.P.); 358 mm^3 in data set [1] (Day 42, I.P.). For the same compound, in data set [1] (Day 49, I.P.), the Average tumor volume was 433 mm^3.
Take `C#CCN(CC)CCn1c(=O)c2cc(OC)c(OC)cc2c2cnc3cc4c(cc3c21)OCO4` [Compound 14, 2,3-Methylenedioxy-8,9-dimethoxy-5-[N-ethyl-N-(prop-2-ynyl)aminoethyl]dibenzo[c,h][1,6]naphthyridin-6-one]: at human topoisomerase I, the “TOP1-targeting activity (in words)” value is “much less active as TOP1-targeting agents”. Further, in the data set on RPMI8402 cells, the “fold less cytotoxic than 13” value is listed as 2-6 fold. Moreover, the Average tumor volume is 115 mm^3 in data set [1] (Day 7, I.P.); 106 mm^3 in data set [1] (Day 14, I.P.); 170 mm^3 in data set [1] (Day 21, I.P.); 204 mm^3 in data set [1] (Day 28, I.P.); 331 mm^3 in data set [1] (Day 35, I.P.); 349 mm^3 in data set [1] (Day 42, I.P.). The Average tumor volume in data set [1] (Day 49, I.P.) stood at 488 mm^3. The “Antitumor activity in vivo (in words)” value in data set [1] is “less potent and effective than ARC-111”.
On to `C#CCN(CCn1c(=O)c2cc(OC)c(OC)cc2c2cnc3cc4c(cc3c21)OCO4)C(C)C` [Compound 15, 2,3-Methylenedioxy-8,9-dimethoxy-5-[N-isopropyl-N-(prop-2-ynyl)aminoethyl]dibenzo-[c,h][1,6]naphthyridin-6-one], for which the “TOP1-targeting activity (in words)” value on human topoisomerase I is recorded as “much less active as TOP1-targeting agents”. For the same compound, the “fold less cytotoxic than 13” value with RPMI8402 cells was 2-6 fold. Further, the Average tumor volume in data set [1] (Day 7, I.P.) was determined as 99 mm^3; in data set [1] (Day 14, I.P.), 112 mm^3; in data set [1] (Day 21, I.P.), 165 mm^3; in data set [1] (Day 28, I.P.), 170 mm^3; in data set [1] (Day 35, I.P.), 234 mm^3; in data set [1] (Day 42, I.P.), 310 mm^3. This compound gave an Average tumor volume in data set [1] (Day 49, I.P.) of 357 mm^3. In addition, the “Antitumor activity in vivo (in words)” value in data set [1] was “less potent and less efficacious than ARC-111”.
On to `COc1cc2c(=O)n(CCN(C)CC(N)=O)c3c4cc5c(cc4ncc3c2cc1OC)OCO5` [Compound 16, 2,3-Methylenedioxy-8,9-dimethoxy-5-[N-(2-amino-2-oxoethyl)-N-methylaminoethyl]dibenzo[c,h][1,6]naphthyridin-6-ones], for which the “TOP1-targeting activity (in words)” value on human topoisomerase I is “retained potent TOP1-targeting activity”. Also, the “fold difference in IC50 values between KB3-1 cells and KBV-1 cells” value in the data set on KBV-1 cells (KBV-1 vs KB3-1) was found to be 7 fold. Moreover, in the data set with KBV-1 cells, the “Substrate for MDR1 efflux transporter (conclusion in words)” value is given as “substrates for MDR1”. In addition, the “Substrate for BCRP efflux transporter (conclusion in words)” value in the data set on KBH5.0 cells was “appears to be a substrate for BCRP”. Further, the Average tumor volume turned out to be 147 mm^3 in data set [1] (Day 7, I.P.); 178 mm^3 in data set [1] (Day 14, I.P.); 230 mm^3 in data set [1] (Day 21, I.P.); 319 mm^3 in data set [1] (Day 28, I.P.); 344 mm^3 in data set [1] (Day 35, I.P.); 434 mm^3 in data set [1] (Day 42, I.P.). In addition, the Average tumor volume in data set [1] (Day 49, I.P.) came out at 527 mm^3.
